Calls of active or inactive are those of the source. The rule behind the calls is not given here.
How the values were obtained:
[1] = target: Aldo-keto reductase family 1 member B1 (Bos taurus) (UniProt P16116); test: NADPH-dependent inhibition of glyceraldehyde reduction by partially purified aldose reductase from bovine lens at 10e-5 M
Summary of the method: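 Partially purified aldose reductase from bovine lens. Inhibition of NADPH-dependent glyceraldehyde reduction was measured at a single test concentration. Values are % inhibition of enzymatic activity, mean of two determinations.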

Mus musculus = test: Antihyperglycemic activity measured as percent decrease in mice plasma glucose at 100 mg/Kg/day; format: functional
Summary of the method: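 Male db/db (C57BL/KsJ) mice, 4–6 per group, dosed at 100 mg/kg per day. Plasma glucose of the drug-treated group is expressed as percent decrease relative to a vehicle-treated control group. Values are mean ± SE, with p < 0.05 marked.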

[2] = target: Aldo-keto reductase family 1 member B1 (Bos taurus) (UniProt P16116); test: In vitro aldose reductase inhibitory activity measured by NADPH-dependent inhibition of glyceraldehyde reduction in a partially purified bovine lens preparation at 10E-6 M
Summary of the method: (§1)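 Aldose reductase partially purified from bovine lens. Inhibition of NADPH-dependent glyceraldehyde reduction is measured at the single stated concentration and reported as percent inhibition, the mean of two determinations.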

Rattus norvegicus [3] = test: In vivo galactitol inhibitory activity measured by its ability to inhibit galactitol accumulation in sciatic nerve at 3 mg/Kg/day; NS=Not significant (% Inhibition); format: functional, organism-based
Summary of the method: (§2)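 Rats (n = 6) fed 20% galactose for 4 days, with compound given in the diet at the stated daily dose. Galactitol accumulation was measured in lens, sciatic nerve and diaphragm, and % inhibition was taken versus the nontreated group. Means are from three to eight drug-treated tissue samples. Dunnett's multiple comparison test was applied, with p > 0.05 reported as not significant.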

Rattus norvegicus [4] = test: In vivo galactitol inhibitory activity measured by its ability to inhibit galactitol accumulation in diaphragm at 3 mg/Kg/day; NS=Not significant (% Inhibition); format: functional, organism-based
Summary of the method: (§3)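 Rats (n = 6) fed 20% galactose for 4 days, with compound given in the diet at the stated mg/kg per day. Galactitol accumulation in lens, sciatic nerve or diaphragm is scored as percent inhibition versus the non-treated group, as means of 3–8 drug-treated tissue samples. Dunnett's multiple comparison test applies; NS means p > 0.05.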

Rattus norvegicus [5] = test: In vivo galactitol inhibitory activity measured by its ability to inhibit galactitol accumulation in lens at 3 mg/Kg/day; NS=Not significant (% Inhibition); format: functional, organism-based; conditions: Lens of camera-type eye; summary of the method: as §3
Rattus norvegicus [6] = test: In vivo galactitol inhibitory activity measured by its ability to inhibit galactitol accumulation in lens at 6 mg/Kg/day; format: functional, Lens of camera-type eye; summary of the method: as §3
Rattus norvegicus [7] = test: In vivo galactitol inhibitory activity measured by its ability to inhibit galactitol accumulation in sciatic nerve at 6 mg/Kg/day; format: functional; summary of the method: as §2
Rattus norvegicus [8] = test: In vivo galactitol inhibitory activity measured by its ability to inhibit galactitol accumulation in diaphragm at 6 mg/Kg/day; format: functional; summary of the method: as §3
[9] = target: Aldo-keto reductase family 1 member B1 (Bos taurus) (UniProt P16116); test: In vitro aldose reductase inhibitory activity measured by NADPH-dependent inhibition of glyceraldehyde reduction in a partially purified bovine lens preparation at 10E-7 M; summary of the method: as §1
Rattus norvegicus [10] = test: In vivo galactitol inhibitory activity measured by its ability to inhibit galactitol accumulation in lens at 6 mg/Kg/day; NS=Not significant (% Inhibition); format: functional, organism-based; conditions: Lens of camera-type eye; summary of the method: as §3
Rattus norvegicus [11] = test: In vivo galactitol inhibitory activity measured by its ability to inhibit galactitol accumulation in diaphragm at 10 mg/Kg/day; format: functional; summary of the method: as §3
Rattus norvegicus [12] = test: In vivo galactitol inhibitory activity measured by its ability to inhibit galactitol accumulation in sciatic nerve at 10 mg/Kg/day; format: functional; conditions: Rattus norvegicus, Sciatic nerve; summary of the method: as §2
Rattus norvegicus [13] = test: In vivo galactitol inhibitory activity measured by its ability to inhibit galactitol accumulation in lens at 10 mg/Kg/day; format: functional; conditions: Lens of camera-type eye; summary of the method: as §3
Rattus norvegicus [14] = test: In vivo galactitol inhibitory activity measured by its ability to inhibit galactitol accumulation in lens at 10 mg/Kg/day; NS=Not significant (% Inhibition); format: functional; conditions: Lens of camera-type eye; summary of the method: as §3
Rattus norvegicus [15] = test: In vivo galactitol inhibitory activity measured by its ability to inhibit galactitol accumulation in sciatic nerve at 10 mg/Kg/day; NS=Not significant (% Inhibition); format: functional, organism-based; summary of the method: as §2
Rattus norvegicus [16] = test: In vivo galactitol inhibitory activity measured by its ability to inhibit galactitol accumulation in sciatic nerve at 6 mg/Kg/day; NS=Not significant (% Inhibition); format: functional, organism-based; summary of the method: as §2

Row | inhibition [2] | SMILES | Decrease (Mus musculus) | also measured
1 |  | O=C1CC2(C(=O)N1)c1ccccc1S(=O)(=O)N2CCc1ccc(Br)cc1 (configuration not stated) | 25% | inhibition [1]: 0%
2 | 20% | O=C1CC2(C(=O)N1)c1ccccc1S(=O)(=O)N2Cc1ccc2ccccc2c1 (configuration not stated) | <15% | inhibition [1]: 57%
3 | 0% | O=C1CC2(C(=O)N1)c1ccccc1S(=O)(=O)N2Cc1ccc(C(F)(F)F)cc1 (configuration not stated) | <15% | inhibition [1]: 34%
4 | 15% | O=C1CC2(C(=O)N1)c1ccccc1S(=O)(=O)N2Cc1ccc(-c2ccccc2)cc1 (configuration not stated) | <15% | inhibition [1]: 54%
5 |  | CCCCCc1ccc(CN2C(=O)c3ccccc3C23CC(=O)NC3=O)cc1 (configuration not stated) | <15% | 
6 |  | O=C1CC2(C(=O)N1)c1ccccc1S(=O)(=O)N2Cc1c(F)c(F)c(F)c(F)c1F (configuration not stated) | <15% | 
7 |  | O=C1CC2(C(=O)N1)c1ccccc1C(=O)N2Cc1c(F)cccc1Cl (configuration not stated) | <15% | 
8 | 60% | CSc1ccc2c(c1)C(=O)N(C)C21CC(=O)NC1=O (configuration not stated) | <15% | inhibition (Rattus norvegicus [3]): inactive; inhibition (Rattus norvegicus [4]): inactive; inhibition (Rattus norvegicus [5]): inactive
9 | 25% | O=C1CC2(C(=O)N1)c1ccccc1S(=O)(=O)N2Cc1ccc2ccccc2c1Br (configuration not stated) | <15% | inhibition [1]: 59%
10 |  | O=C1CC2(C(=O)N1)c1ccccc1S(=O)(=O)N2Cc1ccc(F)cc1 (configuration not stated) | <15% | 
11 |  | O=C1CC2(C(=O)N1)c1ccccc1S(=O)(=O)N2CCCCc1ccc(Cl)cc1 (configuration not stated) | 20% | 
12 |  | CN1C(=O)c2ccc(Cl)cc2C12CC(=O)NC2=O (single isomer, unassigned; (+)) [listing 1 of 2 here] |  | Inhibition (Rattus norvegicus [6]): 21%; inhibition in vivo at 6 mg/kg/day (Rattus norvegicus [7]): 58%; inhibition in vivo at 6 mg/kg/day (Rattus norvegicus [8]): 67%
13 | 77% | CN1C(=O)c2ccc([N+](=O)[O-])cc2C12CC(=O)NC2=O (configuration not stated) | <15% | inhibition (Rattus norvegicus [3]): inactive; inhibition [9]: 32%; inhibition (Rattus norvegicus [4]): inactive; inhibition (Rattus norvegicus [5]): inactive
14 |  | Cc1cc(Br)ccc1CN1C2(CC(=O)NC2=O)c2ccccc2S1(=O)=O (configuration not stated) | <15% | 
15 |  | O=C1CC2(C(=O)N1)c1ccccc1S(=O)(=O)N2Cc1cccc(Br)c1 (configuration not stated) | <15% | 
16 |  | CCC(CC)N1C2(CC(=O)NC2=O)c2ccccc2S1(=O)=O (configuration not stated) | 31% | 
17 | 82% | CN1C(=O)c2ccc(Cl)cc2C12CC(=O)NC2=O (single isomer, unassigned; (+)) [listing 2 of 2 here] |  | inhibition [9]: 39%
18 |  | O=C1CC2(C(=O)N1)c1ccccc1C(=O)N2Cc1cccc(Br)c1 (configuration not stated) | <15% | 
19 | 80% | CN1C(=O)c2ccc(Cl)cc2C12CC(=O)NC2=O (stereo in doubt; 32) |  | inhibition (Rattus norvegicus [10]): inactive; inhibition [9]: 37%
20 | 0% | O=C1CC2(C(=O)N1)c1ccccc1S(=O)(=O)N2Cc1ccccc1 (configuration not stated) | <15% | inhibition [1]: 45%
21 |  | O=C1CC2(C(=O)N1)c1ccccc1C(=O)N2Cc1ccc(Br)cc1 (configuration not stated) | <15% | 
22 |  | O=C1CC2(C(=O)N1)c1ccccc1S(=O)(=O)N2Cc1ccc(Br)cc1 (configuration not stated) | 37% | 
23 |  | O=C1CC2(C(=O)N1)c1ccccc1S(=O)(=O)N2c1ccc(Br)cc1 (configuration not stated) | <15% | inhibition [1]: 0%
24 | 92% | O=C1CC2(C(=O)N1)C(=O)N(Cc1ccc(Br)cc1F)c1c(Cl)cccc12 (configuration not stated) | <15% | inhibition in vivo at 10 mg/kg/day (Rattus norvegicus [11]): 84%; inhibition in vivo at 10 mg/kg/day (Rattus norvegicus [12]): 86%; inhibition in vivo at 10 mg/kg/day (Rattus norvegicus [13]): 36%; inhibition [9]: 83%
25 | 0% | CN1C2(CC(=O)NC2=O)c2ccccc2S1(=O)=O (configuration not stated) | <15% | inhibition [1]: 40%

Row | inhibition [2] | SMILES | Decrease (Mus musculus) | also measured
26 | 56% | COc1ccc2c(c1)C(=O)N(C)C21CC(=O)NC1=O (configuration not stated) | <15% | inhibition (Rattus norvegicus [3]): inactive; inhibition (Rattus norvegicus [4]): inactive; inhibition (Rattus norvegicus [5]): inactive
27 |  | Cc1cc(CN2C3(CC(=O)NC3=O)c3ccccc3S2(=O)=O)ccc1Br (configuration not stated) | <15% | 
28 |  | COc1ccc2c(C(=S)N(C)CC(=O)O)cccc2c1C(F)(F)F [TOLRESTAT] |  | inhibition (Rattus norvegicus [10]): inactive; inhibition in vivo at 6 mg/kg/day (Rattus norvegicus [7]): 53%; inhibition in vivo at 6 mg/kg/day (Rattus norvegicus [8]): 80%
29 |  | Cc1oc(-c2ccccc2)nc1CCOc1ccc(N2C3(CC(=O)NC3=O)c3ccccc3S2(=O)=O)cc1 (configuration not stated) | <15% | 
30 |  | CSc1ccc(CN2C3(CC(=O)NC3=O)c3ccccc3S2(=O)=O)cc1 (configuration not stated) | <15% | 
31 | 71% | CN1C(=O)c2cc(Br)ccc2C12CC(=O)NC2=O (configuration not stated) | <15% | inhibition (Rattus norvegicus [3]): inactive; inhibition (Rattus norvegicus [14]): inactive; inhibition (Rattus norvegicus [10]): inactive; inhibition in vivo at 10 mg/kg/day (Rattus norvegicus [11]): 39%; inhibition (Rattus norvegicus [15]): inactive; inhibition in vivo at 6 mg/kg/day (Rattus norvegicus [8]): 27%; inhibition (Rattus norvegicus [16]): inactive; inhibition [9]: 27%; inhibition (Rattus norvegicus [4]): inactive; inhibition (Rattus norvegicus [5]): inactive
32 |  | Nc1ccc(CN2C3(CC(=O)NC3=O)c3ccccc3S2(=O)=O)cc1 (configuration not stated) | <15% | 
33 |  | CC(C)(C)c1ccc(CN2C(=O)c3ccccc3C23CC(=O)NC3=O)cc1 (configuration not stated) | <15% | 
34 |  | CCN1C2(CC(=O)NC2=O)c2ccccc2S1(=O)=O (configuration not stated) | <15% | 
35 | 0% | CCCCN1C(=O)c2ccccc2C12CC(=O)NC2=O (configuration not stated) | <15% | 
36 |  | O=C1CC2(C(=O)N1)c1ccccc1S(=O)(=O)N2Cc1ccccc1F (configuration not stated) | <15% | 
37 |  | Cc1oc(-c2ccccc2)nc1CCOc1ccc(CN2C3(CC(=O)NC3=O)c3ccccc3S2(=O)=O)cc1 (configuration not stated) | <15% | 
38 |  | CCCCN1C2(CC(=O)NC2=O)c2ccccc2S1(=O)=O (configuration not stated) | <15% | 
39 |  | O=C1CC2(C(=O)N1)c1ccccc1C(=O)N2Cc1ccccc1 (configuration not stated) | 22% | 
40 | 0% | O=C1CC2(C(=O)N1)c1ccccc1S(=O)(=O)N2Cc1ccc([N+](=O)[O-])cc1 (configuration not stated) | <15% | inhibition [1]: 37%
41 |  | O=C1CC2(C(=O)N1)c1ccccc1S(=O)(=O)N2Cc1ccc(Cl)cc1Cl (configuration not stated) | 19% | 
42 | 82% | CN1C(=O)c2cc3ccccc3cc2C12CC(=O)NC2=O (configuration not stated) | <15% | inhibition in vivo at 10 mg/kg/day (Rattus norvegicus [11]): 59%; inhibition in vivo at 10 mg/kg/day (Rattus norvegicus [12]): 47%; inhibition in vivo at 10 mg/kg/day (Rattus norvegicus [13]): 14%; inhibition [9]: 37%
43 | 0% | O=C1CC2(C(=O)N1)c1ccccc1S(=O)(=O)N2Cc1ccc(Br)cc1F (configuration not stated) | 48% | inhibition [1]: 52%
44 | 24% | O=C1CC2(C(=O)N1)c1ccccc1S(=O)(=O)N2Cc1ccc(Oc2ccccc2)cc1 (configuration not stated) | <15% | inhibition [1]: 67%
45 |  | O=C1CC2(C(=O)N1)c1ccccc1S(=O)(=O)N2Cc1ccc(I)cc1 (configuration not stated) | <15% | 
46 |  | O=C1CC2(C(=O)N1)c1ccccc1S(=O)(=O)N2Cc1ccc(Br)cc1Cl (configuration not stated) | <15% | 
47 |  | Cc1oc(-c2ccccc2)nc1CCN1C2(CC(=O)NC2=O)c2ccccc2S1(=O)=O (configuration not stated) | <15% | 
48 |  | O=C1CC2(C(=O)N1)c1ccccc1C(=O)N2Cc1ccc(I)cc1 (configuration not stated) | <15% | 
49 |  | CC(=O)Nc1ccc(CN2C3(CC(=O)NC3=O)c3ccccc3S2(=O)=O)cc1 (configuration not stated) | <15% | 
50 |  | O=C(O)CN1C2(CC(=O)NC2=O)c2ccccc2S1(=O)=O (configuration not stated) |  | inhibition [1]: 0%
